Active and inactive are the calls of the source.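 Rule for the calls, unless noted: active = fluorescence slope after compound addition differing from the mean of all tested samples at 99.7% confidence, mostly higher but some lower; inactive = the rest.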

A short description of test [1]: inhibitors of TNFa-induced NFkB p65 translocation, primary screen, imaging, HUVEC, MLSMR starter and 10KST1 sets (AID 438;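 active = inhibition above 20% together with a positive visual image hit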;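 note: compound added about 3h40 before a 20 min TNFalpha stimulation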;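 for inhibition: signal is the nuclear over cytoplasmic p65 intensity ratio per well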). The settings on record: HUVEC TNFa-induced p65 nuclear translocation; cell count: measured here: nuclei count (cytotoxicity indicator), at 2.08 µM; inhibition: at 2 µM, stronger effect = higher value, 0% TNFa-plus-vehicle, 100% no-TNFa wells.
A short description of test [2]: inhibitors of E-selectin induction by TNFa, primary screen, imaging, HUVEC, immunofluorescence, MLSMR starter and 10KST1 sets (AID 487;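 active = visually confirmed hit in the image check and inhibition above 20%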;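 for inhibition: signal is fraction of cell area covered by stained E-selectin grains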;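 for nuclei count: 100% = median nuclei count of all wells on the same plate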). The settings on record: HUVEC TNFalpha-induced E-selectin immunofluorescence imaging, at 2 µM; inhibition: stronger effect = higher value; nuclei count: measured here: cell number, toxicity.
Test [3] is described as follows: DUSP6 inhibitors restoring Erk phosphorylation by chemical complementation, primary imaging in DUSP6-transfected HeLa (AID 609;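 active = compounds giving at least 50% inhibition in the cell-based MKP-3 phosphatase rescue imaging test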;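 for inhibition: phospho-Erk level distribution per well compared with pooled transfected vehicle control wells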). The settings on record: HeLa MKP-3 transfected, phospho-Erk imaging KS statistic, at 10 µM, cells stimulated with TPA for 15 min.
Test [4] concerns the target Dual specificity protein phosphatase 6 (Homo sapiens) (UniProt Q16828). The description is as above. To be noted: HeLa MKP-3 transfected, phospho-Erk imaging KS statistic; at 10 µM; stronger effect = higher value; cells stimulated with TPA for 15 min.
The target of test [5] is Voltage-gated potassium channel subunit beta-2 (Rattus norvegicus) (UniProt P62483). The test can be described thus: KvBeta enzyme negative modulators, primary screen, biochemical, NADPH fluorescence (AID 622;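 active = fluorescence slope higher than the sample average by over 3 SD, cut at about -0.22 in these data, passing the limit was not always enough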;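 note: slope of raw intensity against log time taken from 70 to 1610 s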). The settings on record: recombinant KvBeta, 4-cyanobenzaldehyde reduction, at 10 µM, stronger effect = higher value.
Test [6] shares this target. The test can be described thus: KvBeta positive modulators, primary screen, biochemical, NADPH fluorescence (AID 623;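 active = NADPH fluorescence slope more negative than the mean of all samples by about 3 SD, 99.7% confidence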;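 note: fluorescence intensity change per second fitted from 20 to 320 s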). The settings on record: Recombinant KvBeta, NADPH fluorescence decrease slope, 10 min; at 10 µM; stronger effect = lower value.
Test [7] addresses Muscarinic acetylcholine receptor M4 (Homo sapiens) (UniProt P08173). The test is described as follows: compounds altering M4/GIRK thallium flux, either direction, primary screen, M4 allosteric agonist project, cell-based, HEK293 M4/GIRK, BTC-AM (AID 625).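 Note: thallium influx through GIRK channels coupled to M4 in HEK293 cells with BTC-AM dye.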 The settings on record: at 10 µM, actives lie on both sides. The method, boiled down:
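Assay system: HEK293 cells with M4 receptor and GIRK channels / Controls: carbachol and DMSO controls / Schedule: 1 h dye loading, 2 min kinetic read / Technique: kinetic fluorescence with BTC-AM dye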

Test [8] is described as follows: inhibitors of larval lipid processing in zebrafish, primary screen, whole organism, PED6 fluorescence, gall bladder and intestine (AID 686;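 active = a full or partial loss of lipid-probe fluorescence in the fish gall bladder, intestine or both, judged by eye; inactive = no fluorescence loss, or compound toxic to the fish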;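 note: larvae 5 to 7 days old with five fish per well; signal comes from phospholipase A2 cleavage of quenched PED6 carried via bile; overnight exposure to compound and PED6 before scoring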). To be noted: Zebrafish larvae PED6 lipid processing, fluorescence scoring; screened at 20 µM (by protocol). A digest of the protocol:
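Doses: 20 µM single dose. Test system: live zebrafish larvae aged 5-7 days, whole organism. Quantity: five larvae per well. Measured by: By-eye fluorescence microscopy. Reagent: ingested quenched lipid PED6 at 100 nM. Read-out: visual per-well fluorescence inhibition score. Times: overnight exposure of larvae to compound plus PED6.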

Test [9] in a line: inhibitors of Chlamydomonas gravitaxis, primary screen, whole organism, Chlamydomonas reinhardtii, WT vs cilia-less mutant, absorbance, 96-well (AID 463189;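 active = inhibition at or above 50% relative to wild type and mutant plate controls; inactive = inhibition below 50%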;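 note: 0% = wild type cc124 cells in DMSO and 100% = ciliumless bld1 mutant cells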). To be noted: OD600 absorbance, 2 days, at 10 µM, stronger effect = higher value.
[10] abbreviates: measured here: cell density z-score.
Where [11] appears, read: measured here: nuclear c-Myc green intensity z-score.
Where [12] appears, read: measured here: nuclear pErk red intensity z-score, stronger effect = higher value.

Dual specificity protein phosphatase 6 (Homo sapiens), sequence (Q16828 whole entry, looked up): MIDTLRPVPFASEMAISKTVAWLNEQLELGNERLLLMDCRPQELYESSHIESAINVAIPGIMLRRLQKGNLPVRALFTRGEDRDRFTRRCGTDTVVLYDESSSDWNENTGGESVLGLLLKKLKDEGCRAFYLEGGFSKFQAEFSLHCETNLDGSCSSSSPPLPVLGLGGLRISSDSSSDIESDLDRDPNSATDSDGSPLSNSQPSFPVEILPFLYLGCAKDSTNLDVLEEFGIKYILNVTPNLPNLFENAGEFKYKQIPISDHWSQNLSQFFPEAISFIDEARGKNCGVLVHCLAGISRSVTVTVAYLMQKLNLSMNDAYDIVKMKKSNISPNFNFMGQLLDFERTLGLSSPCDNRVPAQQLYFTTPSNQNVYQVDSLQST
Muscarinic acetylcholine receptor M4 (Homo sapiens), sequence (P08173 whole entry, looked up): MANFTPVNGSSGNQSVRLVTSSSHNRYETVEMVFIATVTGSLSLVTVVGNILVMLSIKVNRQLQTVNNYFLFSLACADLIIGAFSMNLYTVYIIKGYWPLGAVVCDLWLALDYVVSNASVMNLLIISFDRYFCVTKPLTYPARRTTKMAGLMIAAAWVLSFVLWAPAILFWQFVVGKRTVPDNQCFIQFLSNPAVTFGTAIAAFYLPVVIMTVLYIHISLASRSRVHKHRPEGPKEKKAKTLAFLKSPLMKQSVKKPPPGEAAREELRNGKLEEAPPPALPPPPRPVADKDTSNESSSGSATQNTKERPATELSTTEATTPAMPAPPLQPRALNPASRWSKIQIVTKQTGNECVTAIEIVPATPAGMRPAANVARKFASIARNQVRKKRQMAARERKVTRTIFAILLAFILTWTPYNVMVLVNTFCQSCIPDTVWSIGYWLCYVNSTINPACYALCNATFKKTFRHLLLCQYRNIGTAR
Voltage-gated potassium channel subunit beta-2 (Rattus norvegicus), sequence (P62483 whole entry, looked up): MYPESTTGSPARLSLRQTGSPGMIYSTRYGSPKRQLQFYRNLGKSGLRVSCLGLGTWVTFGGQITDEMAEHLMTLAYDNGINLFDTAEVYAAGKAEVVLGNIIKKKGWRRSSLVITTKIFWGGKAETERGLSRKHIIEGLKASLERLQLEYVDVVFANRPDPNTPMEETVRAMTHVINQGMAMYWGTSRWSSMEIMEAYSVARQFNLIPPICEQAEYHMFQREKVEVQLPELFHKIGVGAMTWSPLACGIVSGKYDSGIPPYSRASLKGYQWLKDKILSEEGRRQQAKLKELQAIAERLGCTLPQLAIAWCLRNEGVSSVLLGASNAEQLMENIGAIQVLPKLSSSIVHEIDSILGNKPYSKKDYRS

For the molecule `O=C1CC(c2ccco2)CC(O)=C1C=NCCN1CCN(C2CC(=O)N(c3ccccc3)C2=O)CC1` (stereo unspecified), the cell count in [1] was 378. For the same molecule, the inhibition in [1] is -0.3% (inactive); in test [2], -133% (inactive); in test [4], -4.78% (inactive); in test [9], -7.38% (inactive). The same molecule yielded a nuclei count in test [2] of 162%. Moreover, the z-score in test [3] (setting [10]) was -1.98; in [3] (setting [11]) it was 0.592; in [3] (setting [12]), 0.0438. Further, the fluorescence slope was -0.462 (inactive) in test [5] and 0.00456 (inactive) in [7]. Also, the NADPH fluorescence slope in test [6] was -6e-05 (inactive). For the same molecule, the outcome in [8] was inactive.
In the case of `COc1ccc(C2CC(c3ccc(C)cc3)Nc3nc(N)nn32)cc1` (stereo unspecified), the cell count in test [1] worked out at 390. In addition, the inhibition in test [1] is 2.2% (inactive); in test [2], -104% (inactive); in [4] it was 9.82% (inactive); in test [9], -10.9% (inactive). The nuclei count in [2] amounted to 145%. Moreover, the z-score is -0.765 in test [3] (setting [10]), 2.44 in test [3] (setting [11]) and -0.827 in test [3] (setting [12]). Further, the fluorescence slope in test [5] was -0.447 (inactive); in test [7] it was 0.00548 (inactive). In addition, the NADPH fluorescence slope in test [6] is -7.3e-05 (inactive). In addition, the outcome in [8] was inactive.
For `Cc1cc(=O)oc2c(CN3CCC(C)CC3)c(O)c(Cl)cc12`, the cell count in [1] was 654. Further, the inhibition was -6.9% (inactive) in [1], -12% (inactive) in test [2], 1.12% (inactive) in test [4] and -2.21% (inactive) in [9]. Besides, the nuclei count in test [2] was 171%. For the same molecule, the z-score worked out at 0.311 in [3] (setting [10]), 0.013 in [3] (setting [11]) and 0.217 in test [3] (setting [12]). Also, the values for the fluorescence slope in [5] and in [7] were -0.0249 (inactive) and 0.00736 (inactive), respectively. Further, in [6], the NADPH fluorescence slope was 4.3e-06 (inactive). The result in [8] was inactive.
With `CCn1c(SCC(=O)N2CCOCC2)nc2sc3c(c2c1=O)CCCC3`, the cell count in [1] worked out at 577. The inhibition in test [1] was -9.8% (inactive); in test [2], -55% (inactive); in test [4], -8.59% (inactive); in test [9], 13.7% (inactive). The same molecule gave a nuclei count in test [2] of 122%. Also, the z-score in [3] (setting [10]) is -0.0545; in test [3] (setting [11]) it was -0.0901; in test [3] (setting [12]), 0.641. Besides, the fluorescence slope in test [5] is -0.463 (inactive); in [7], 0.0048 (inactive). For the same molecule, in test [6], the NADPH fluorescence slope is -0.000111 (inactive). Further, the result in test [8] was inactive.
Consider `COc1ccccc1-c1nnc2n1N=C(c1ccc(O)c(O)c1)CS2`, for which the cell count in [1] was 485. The inhibition in test [1] is 50.9% (active); in test [2], -490% (inactive); in [4], -6.48% (inactive); in [9] it was -2.32% (inactive). Also, the nuclei count in [2] turned out to be 70.4%. For the same molecule, the z-score in [3] (setting [10]) was 1.36; in test [3] (setting [11]), -1.29; in [3] (setting [12]) it was -0.603. Also, the fluorescence slope was -0.429 (inactive) in [5] and 0.00474 (inactive) in [7]. Also, the NADPH fluorescence slope in test [6] was -1.7e-05 (inactive). For the same molecule, the call in test [8] was inactive.
Regarding `Cc1cc(C)n(-c2c(F)c(F)c(CN3CCCCC3)c(F)c2F)n1`, the cell count in test [1] amounted to 557. For the same molecule, the inhibition in test [1] is 6.8% (inactive); in test [2], 29.4% (inactive); in test [4], 17.8% (inactive); in [9], 26% (inactive). This molecule also registered a nuclei count in test [2] of 107%. In addition, the z-score in test [3] (setting [10]) is -0.661; in test [3] (setting [11]), 0.711; in test [3] (setting [12]), -1.05. Also, the fluorescence slope in [5] was -0.349 (inactive); in test [7], 0.00483 (inactive). Further, the NADPH fluorescence slope in test [6] was 1.9e-06 (inactive). The result in test [8] was inactive.
As for `Cc1ccc(C(=O)/C=C/Nc2ccccn2)cc1`, the cell count in test [1] amounted to 361. Further, the inhibition was -5.9% (inactive) in test [1], -98.9% (inactive) in [2], 15.4% (inactive) in test [4] and 35.5% (inactive) in test [9]. In test [2], this molecule registered a nuclei count of 104%. Further, the values for the z-score in [3] (setting [10]), in [3] (setting [11]) and in test [3] (setting [12]) were 0.761, 0.782 and -1.14, respectively. Moreover, the fluorescence slope in [5] is -0.455 (inactive); in [7], 0.00424 (inactive). In addition, the NADPH fluorescence slope in [6] is -3.3e-05 (inactive). In addition, the molecule was called inactive in test [8].
`COc1ccc(/C(O)=C2/C(=O)C(=O)N(Cc3ccco3)C2c2cccs2)cc1` (stereo unspecified): the cell count in test [1] was determined as 651. Moreover, the inhibition in test [1] was 89.9% (active); in test [2] it was -68.9% (inactive); in test [4], 3.42% (inactive); in test [9], 1.62% (inactive). Moreover, in test [2], the nuclei count was 157%. Also, the z-score in [3] (setting [10]) was 1.37; in [3] (setting [11]) it was -0.407; in test [3] (setting [12]), -1.07. In addition, the fluorescence slope in [5] was -0.435 (inactive); in test [7], 0.00532 (inactive). The NADPH fluorescence slope in test [6] was -4.8e-05 (inactive). The call in test [8] was inactive.
Take `COc1cccc(Cn2c(NCc3ccccn3)nc3c2c(=O)n(C)c(=O)n3C)c1`: the cell count in test [1] came to 694. Further, the inhibition is -20.9% (inactive) in test [1], -199% (inactive) in test [2], 17.8% (inactive) in test [4] and 4.17% (inactive) in test [9]. Moreover, in test [2], the nuclei count amounted to 189%. Also, the z-score was 0.955 in [3] (setting [10]), -1.34 in test [3] (setting [11]) and -0.0315 in test [3] (setting [12]). Further, the figures for the fluorescence slope in [5] and in test [7] were -0.5 (inactive) and 0.00592 (inactive), respectively. Also, the NADPH fluorescence slope in test [6] was -7.9e-05 (inactive). Besides, the result in [8] was inactive.
Take `CCCn1c(SCC#N)nc2c(c1=O)C1(CCCC1)Cc1ccccc1-2`: the cell count in [1] came out at 547. Moreover, the inhibition was -1.4% (inactive) in test [1], -10.8% (inactive) in test [2], 3.97% (inactive) in test [4] and -14.9% (inactive) in test [9]. Further, in [2], the nuclei count turned out to be 185%. The z-score in [3] (setting [10]) was -0.545; in [3] (setting [11]) it was 0.717; in test [3] (setting [12]) it was -0.241. Also, the fluorescence slope was -0.402 (inactive) in test [5] and 0.00798 (inactive) in [7]. For the same molecule, the NADPH fluorescence slope in test [6] was -3.9e-05 (inactive). The molecule was classed as inactive in test [8].
Regarding `Cc1ccc(OCC(=O)N(C)CCc2ccccn2)cc1`, the cell count in test [1] came out at 475. The inhibition was -5.5% (inactive) in [1], -175% (inactive) in test [2], -2.29% (inactive) in test [4] and 7.87% (inactive) in test [9]. For the same molecule, in test [2], the nuclei count amounted to 159%. Further, the z-score in test [3] (setting [10]) was -0.678; in test [3] (setting [11]), -1.49; in [3] (setting [12]) it was 1.57. Also, the fluorescence slope in [5] was -0.433 (inactive); in test [7], 0.00557 (inactive). Besides, in [6], the NADPH fluorescence slope is -5.2e-05 (inactive). The result in test [8] was inactive.
For the molecule `CC1(C)NC(=O)N(CC(O)COc2cc3ccccc3cc2C(=O)N2CCCCC2)C1=O` (stereo unspecified), the cell count in test [1] was determined as 595. Also, the inhibition is -11.9% (inactive) in [1], 5.9% (inactive) in test [2], 5.42% (inactive) in [4] and 33.9% (inactive) in [9]. The nuclei count in test [2] is 157%. Besides, the z-score in [3] (setting [10]) is 0.439; in [3] (setting [11]), 1.12; in [3] (setting [12]) it was -0.435. Also, the fluorescence slope in test [5] is -0.383 (inactive); in test [7], 0.00552 (inactive). For the same molecule, the NADPH fluorescence slope in test [6] was 2.1e-06 (inactive). For the same molecule, in test [8], the molecule was classed as inactive.

As a reminder, the inhibition is the change of the read-out against control, counted positive when it falls.

Values taken from PubChem BioAssay.
